FAK inh: FAK (human) kinase inhibition. Q05397. biochemical FAK kinase activity assay. inhibition, %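 (tested at 7 µM)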. 97,000 compounds, 0.84% hits. AID 727;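 further: 0% = DMSO and 100% = reference compound high control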
cytoskel mod: modifiers of cytoskeleton assembly; HUVEC TNFa F-actin phalloidin imaging, high content; inhibition, % at 2 µM; 91,000 compounds, 0.18% hits; AID 836;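 active means inhibition above the batch mean plus 3 SD and confirmed as a hit by visual image inspection, cut at about 30% in these data, passing the limit was not always enough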
E-sel TNF inh: blocks E-selectin expression induced by TNF alpha; HUVEC TNFa-induced E-selectin immunofluorescence, high content; inhibition, % at 2 µM; 120,000 compounds, 0.71% hits; AID 1246;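 active means inhibition above the batch mean plus 3 SD, and confirmed as a hit on visual image review, cut at about 43% in these data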;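 further: 0% = TNF-stimulated DMSO wells and 100% = unstimulated control wells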
HIV Rev-RRE inh: HIV Rev-RRE protein-RNA interaction inhibition. 97,000 compounds, 0.79% hits. inhibition, % at 8 µM. P05866. Rev peptide-RRE RNA binding, FRET;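 active means inhibition above the screen-wide mean plus 3 SD, cut at about 35% in these data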;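 further: 0% = median DMSO wells and 100% = median Neomycin B control wells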
Target sequence (P05866 whole entry, looked up): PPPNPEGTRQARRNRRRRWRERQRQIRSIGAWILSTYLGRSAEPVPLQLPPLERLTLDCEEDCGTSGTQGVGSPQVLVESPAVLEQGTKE
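Material: labelled RRE RNA duplex and labelled Rev peptide / Buffer or medium: HEPES pH 7.5 salt buffer with EDTA / Compound dosing: single point, 8 µM final nominal compound concentration / Benchmarks: DMSO low control, neomycin B high control / Timing: 5 min preincubation and 15 min binding, 25 °C / Technique: FRET fluorescence readout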
PLK1 inh: PLK1 (human) kinase inhibition; inhibition, % at 10 µM; recombinant PLK1 kinase, TR-FRET peptide phosphorylation; AID 619; 97,000 compounds, 0.53% hits;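 active means inhibition of 50% or more in the single-concentration screen; inactive means inhibition below 50%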;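 further: 0% = DMSO max control and 100% = H-89 dihydrochloride min control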
Plk1 PBD FP: Plk1 (human) PBD binding inhibition. P53350. Plk1 PBD phosphopeptide binding, fluorescence polarization. inhibition, %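 (tested at about 20 µM)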. 97,000 compounds, 0.13% hits; in the data active means inhibition above about 34%, passing the limit was not always enough
FAK inh conf: confirmation of human focal adhesion kinase (FAK) inhibitors. AID 794. inhibition, % at 7 µM. FAK kinase biochemical inhibition assay. shares compounds with FAK inh. 750 compounds, 28% hits
Starred values were filed as active, the others as inactive; . = not tested or not shown. Shown are actives, neighbours in structure and some others; about 2.2% of the full set was active somewhere. Unless noted, no stated cut-off is given here; in the data, active means inhibition above about 19%; inactive means the rest.

SMILES	FAK inh	cytoskel mod	E-sel TNF inh	HIV Rev-RRE inh	PLK1 inh	Plk1 PBD FP	FAK inh conf
O=C1C=C(Nc2ccccc2O)c2ccccc2C1=O	23*	-4	11	12	0	26	15
Cc1c(C(=O)OCC2CCCO2)[nH]c2c1C(=O)CC(c1ccco1)C2 (stereo unspecified)	26*	0	.	-19	-15	-13	4
C=CCn1c(SCC(=O)c2ccc(CNC(C)=O)o2)nc2scc(C3CC3)c2c1=O	27*	23	.	6	-7	-9	2
COC(=O)c1c(NC(=O)c2ccco2)sc(C)c1C	0	21	6	7	-12	19	.
O=C(CSc1nc(-c2ccco2)cc(C(F)(F)F)n1)NCCCN1CCOCC1	.	.	-8	.	.	.	.
CC(=O)N1CCN(CC(=O)Nc2ccc(Cl)c(S(=O)(=O)N(C)C)c2)CC1	.	.	10	.	.	.	.
CCOC(=O)c1[nH]c(C)c(C(=O)OCC(=O)N(C)C2CCS(=O)(=O)C2)c1C (stereo unspecified)	.	.	-2	.	.	.	.
Cn1cc([N+](=O)[O-])c(C(=O)Nc2cc(Oc3cccnc3)cc([N+](=O)[O-])c2)n1	-8	-7	41	-1	-9	-13	.
COc1cc2cc3c(N)c(C(=O)NCc4ccco4)sc3nc2cc1OC	4	-18	30	34	-3	7	.
O=C(O)CCN1C(=O)/C(=C/c2ccc(-c3nc4ccccc4s3)o2)SC1=S	2	12	32	34	-17	-43	.
O=c1nc(Nc2ccccc2)sc2ccc([N+](=O)[O-])cc12	.	.	41	.	.	.	.
CCOC(=O)C(C)Sc1nnc(-c2c[nH]c3ccccc23)n1C (stereo unspecified)	-1	2	9	1	-6	-12	.
Cc1cc(C)cc(OCC(=O)Nc2ccc(N3CCCC3)cc2)c1	39*	10	-16	6	-12	20	40*
COc1cccc(/C=C/C(=O)OCC(=O)Nc2cccc(S(=O)(=O)N3CCOCC3)c2)c1OC	.	.	-26	.	.	.	.
O/N=C/c1cc(Br)ccc1OCc1cccc(F)c1	20*	-3	-9	14	32	11	6
CCCCCCCC(=O)Nc1ccc(S(=O)(=O)Nc2nccs2)cc1	.	.	-6	.	.	.	.
O=C(Nc1ccccc1C(=O)NCc1ccc(Cl)cc1)c1ccco1	27*	-2	3	12	-7	-1	2
COC(=O)c1ccccc1NC(=O)c1cccc(COc2ccccc2Cl)c1	23*	-7	-20	19	0	22	0
CN1CCC(N(C)C(=O)c2cc(=O)c3ccccc3o2)CC1	.	.	-10	.	.	.	.
Cc1n[nH]c(C)c1CCc1nc2c3ccccc3nc(SCC(=O)Nc3ccccc3F)n2n1	21*	2	.	7	-5	8	16
O=C(Cn1c2ccccc2c(=O)c2ccccc21)N/N=C/c1cc([N+](=O)[O-])ccc1N1CCCCCC1	69*	14	32	-20	-3	17	80*
COC(=O)c1ccc(C(=O)N(CCN(C)C)c2nc3c(Cl)cccc3s2)cc1	.	.	-1	.	.	.	.
CC1CCCCN1C(=O)CNCC1CCCO1 (stereo unspecified)	.	.	-1	.	.	.	.
CCOC(=O)c1ccc2ncc(C(=O)OCC)c(NCc3ccco3)c2c1	23*	42	-4	4	0	-24	9
CC1CCN(S(=O)(=O)c2ccc(NC(=O)Cn3nnc(-c4ccccc4F)n3)cc2)CC1	19*	9	-8	15	-9	36	8
SMILES	FAK inh	cytoskel mod	E-sel TNF inh	HIV Rev-RRE inh	PLK1 inh	Plk1 PBD FP	FAK inh conf
CCOC(=O)c1cnc2ccc(OC)cc2c1Nc1ccc2c(c1)OCCO2	24*	-12	3	9	2	-20	11
COc1cccc(N2CC(C(=O)Nc3nnc(SCc4ccccn4)s3)CC2=O)c1 (stereo unspecified)	.	.	-23	.	.	.	.
O=C(/C=C/c1ccc2c(c1)OCO2)c1ccc(F)cc1	.	.	-2	.	.	.	.
O=C(NCCCN1CCCCCC1)c1ccc(CS(=O)(=O)Cc2ccccc2F)o1	25*	0	-27	8	36	-7	30*
CN(C)CC(O)CN1C(=O)N(CN2C(=O)N(CC(O)CN(C)C)C(=O)C2(C)C)C(C)(C)C1=O (stereo unspecified)	.	.	5	.	.	.	.
CC1CCN(S(=O)(=O)c2ccc(NC(=O)Cc3ccccc3)cc2)CC1	-3	-25	6	23	-10	-9	.
CCOC(=O)c1cnc2ccc(C(=O)OC)cc2c1Nc1ccc2c(c1)OCCO2	36*	0	18	1	-9	-18	11
COCCn1c(SCC(=O)NCc2ccco2)nnc1-c1c[nH]c2ccccc12	40*	4	3	3	-5	13	1
Clc1ccc2[nH]cc(-c3nnnn3-c3ccccc3)c2c1	33*	-8	-26	8	-6	-28	20*
O=C1Nc2ccc(S(=O)(=O)NCc3ccco3)c3cccc1c23	19*	-19	1	6	-1	22	1
COc1ccc(-c2nc(-c3ccccc3)c(-c3cccs3)[nH]2)cc1OC	24*	.	11	2	-5	-18	17
O=C(OCC(=O)N1CCN(C(=O)c2ccco2)CC1)c1cc(-c2ccco2)nc2ccccc12	69*	7	-16	-9	-22	-1	17
COc1cccc(N2C(=O)N(c3ccccc3)C3CS(=O)(=O)CC32)c1 (stereo unspecified)	-1	46	10	6	-3	5	.
Cc1sc2nc(C3CC3)nc(SCC(=O)NCc3ccco3)c2c1C	31*	14	-40	4	-11	15	10
S=C(NCc1ccccc1)NCc1ccc2c(c1)OCO2	.	.	-12	.	.	.	.
COc1ccc(Nc2cc(C(=O)NCCCN3CCN(C)CC3)c3ccccc3n2)cc1OC	7	.	2	1	-14	10	.
CC(=O)Nc1ccc(N=Cc2nc(-c3ccc(C)cc3)oc2O)cc1	24*	4	-3	0	-16	-13	12
COC(=O)c1[nH]c2ccc(C)cc2c1NC(=O)CN1CCCc2ccccc21	20*	6	-38	17	-14	-1	22*
O=C(Nc1cccc(Cl)c1)ON=C1c2ccccc2-c2ccccc21	39*	1	-13	9	9	-11	5
Cc1cc(C)nc(NCCO)n1	.	.	23	.	.	.	.
COc1ccc(-c2nc(CCNC(=O)c3cccs3)cs2)cc1	1	7	-7	7	-10	-11	.
CCN(CC)CCN(C)C1CCC(c2ccccc2)CC1 (stereo unspecified)	.	.	6	.	.	.	.
COc1ccc2nc(C)cc(SCC(=O)N/N=C/c3ccc(O)c(O)c3)c2c1	.	.	50	.	.	.	.
CCC(NC(=O)Nc1ccc(O)cc1)(C(F)(F)F)C(F)(F)F	20*	3	12	5	3	-17	-1
Cc1ccc(CSCC(=O)N/N=C/c2ccc(OCC(=O)Nc3ccc(C)cc3)cc2)cc1	26*	17	2	3	-8	5	12
Cc1cc(NC(=O)CSc2cn(CCNC(=O)c3ccccc3)c3ccccc23)no1	-2	6	.	5	-6	-13	.
